Converted amounts (≈) assume the structure as drawn.
Columns and labels:
[1] = system: Prevotella melaninogenica; assay: Antibacterial activity against anaerobic Bacteroides melaninogenicus 2736; assay type: functional
Summary of the method: (§1)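 MIC by agar dilution following the NCCLS M11-A2 (2nd ed.) procedure for antimicrobial testing of anaerobic bacteria.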

Streptococcus pneumoniae = assay: Antibacterial activity against aerobic Streptococcus pneumoniae PARK; assay type: functional
Summary of the method: (§2)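 MIC by agar dilution following the NCCLS M7-A2 (2nd ed.) procedure for bacteria that grow aerobically.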

Pseudomonas aeruginosa = assay: Antibacterial activity against aerobic Pseudomonas aeruginosa X239 strain; assay type: functional; summary of the method: as §2
Clostridium septicum = assay: Antibacterial activity against anaerobic Clostridium septicum 1128; assay type: functional; summary of the method: as §1
[2] = Antibacterial activity against anaerobic Peptostreptococcus intermedius 1264; assay type: functional; summary of the method: as §1
Escherichia coli = assay: Antibacterial activity against aerobic Escherichia coli EC14; assay type: functional; summary of the method: as §2
Bacteroides fragilis [3] = assay: Antibacterial activity against anaerobic Bacteroides fragilis 1936B; assay type: functional; summary of the method: as §1
Klebsiella aerogenes = assay: Antibacterial activity against aerobic Enterobacter aerogenes C32; assay type: functional; summary of the method: as §2
[4] = system: Prevotella melaninogenica; assay: Antibacterial activity against anaerobic Bacteroides melaninogenicus 1856/28; assay type: functional; summary of the method: as §1
Anaerococcus prevotii = assay: Antibacterial activity against anaerobic Peptococcus prevoti 1281; assay type: functional; summary of the method: as §1
Eikenella corrodens = assay: Antibacterial activity against anaerobic Bacteroides corrodens 1874; assay type: functional; summary of the method: as §1
[5] = Antibacterial activity against anaerobic Eubacterium aerofaciens 1235; assay type: functional; details: Collinsella aerofaciens; summary of the method: as §1
Bacteroides fragilis [6] = assay: Antibacterial activity against anaerobic Bacteroides fragilis 111; assay type: functional; summary of the method: as §1
[7] = Antibacterial activity against anaerobic Fusobacterium symbiosum 1470; assay type: functional, fusobacterium symbosium; summary of the method: as §1
Cutibacterium acnes = assay: Antibacterial activity against anaerobic Propionibacterium acnes 79; assay type: functional; summary of the method: as §1
Phocaeicola vulgatus = assay: Antibacterial activity against anaerobic Bacteroides vulgatus 1211; assay type: functional; summary of the method: as §1
Clostridium perfringens = assay: Antibacterial activity against anaerobic Clostridium perfringens 81; assay type: functional
Summary of the method: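 Agar dilution MIC following NCCLS document M11-A2 (Vol. 10, no. 15), the method for antimicrobial testing of anaerobic bacteria; value reported as minimum inhibitory concentration.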

[8] = system: Staphylococcus epidermidis; assay: Antibacterial activity against aerobic Staphylococcus epidermidis 222; assay type: functional; summary of the method: as §2
Staphylococcus aureus = assay: Antibacterial activity against aerobic Staphylococcus aureus X1.1 strain; assay type: functional; summary of the method: as §2
[9] = Antibacterial activity against anaerobic Peptococcus asaccharolyticus 1302; assay type: functional; details: Peptoniphilus asaccharolyticus; summary of the method: as §1
[10] = system: Bacteroides thetaiotaomicron; assay: Antibacterial activity against anaerobic Bacteroides thetaiotaomicron 1438; assay type: functional; summary of the method: as §1
Klebsiella pneumoniae = assay: Antibacterial activity against aerobic Klebsiella pneumoniae X26; assay type: functional; summary of the method: as §2
Bacteroides fragilis [11] = assay: Antibacterial activity against anaerobic Bacteroides fragilis 1877; assay type: functional; summary of the method: as §1
[12] = system: Peptostreptococcus anaerobius; assay: Antibacterial activity against anaerobic Peptostreptococcus anaerobius 1451; assay type: functional; summary of the method: as §1
Clostridioides difficile = assay: Antibacterial activity against anaerobic Clostridium difficile 2994 strain; assay type: functional; summary of the method: as §1
Haemophilus influenzae = assay: Antibacterial activity against aerobic Haemophilus influenzae RES 76; assay type: functional; summary of the method: as §2
[13] = system: Fusobacterium necrophorum; assay: Antibacterial activity against anaerobic Fusobacterium necrophorum 6054A; assay type: functional; summary of the method: as §1
[14] = Area under plasma time curve determined in male rat; assay type: ADME, organism-based
Summary of the method: (§3)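 Male Sprague-Dawley rats given 20 mg/kg i.v. in saline through an indwelling jugular vein cannula, which was also used for serial blood sampling over 6 h. Plasma drug measured by agar well diffusion bioassay with Micrococcus luteus ATCC9241 (detection limit 3.2 μg/mL plasma). AUC by Simpson's rule.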

[15] = Maximum concentration reached following intravenous administration in male rat; assay type: ADME, organism-based; design: route intravenous; details: in vivo; summary of the method: as §3
Bacteroides fragilis [16] = assay: Antibacterial activity against anaerobic; assay type: functional; summary of the method: as §1

Row | Structure (SMILES) | MIC [1] [µg/mL] | MIC (Streptococcus pneumoniae) [µg/mL] | MIC (Pseudomonas aeruginosa) [µg/mL] | MIC (Clostridium septicum) [µg/mL] | MIC [2] [µg/mL] | MIC (Escherichia coli) [µg/mL] | MIC (Bacteroides fragilis [3]) [µg/mL] | MIC (Klebsiella aerogenes) [µg/mL] | MIC [4] [µg/mL] | MIC (Anaerococcus prevotii) [µg/mL] | MIC (Eikenella corrodens) [µg/mL] | MIC [5] [µg/mL] | MIC (Bacteroides fragilis [6]) [µg/mL] | MIC [7] [µg/mL] | MIC (Cutibacterium acnes) [µg/mL] | MIC (Phocaeicola vulgatus) [µg/mL] | MIC (Clostridium perfringens) [µg/mL] | MIC [8] [µg/mL] | MIC (Staphylococcus aureus) [µg/mL] | MIC [9] [µg/mL] | other results
1 | CO/N=C(\C(=O)N[C@@H]1C(=O)N2C(C(=O)O)=C(Sc3ncc(C#N)s3)CC[C@H]12)c1csc(N)n1 | 32 (≈ 63.3 µM) | 0.008 (≈ 0.0158 µM) | 128 (≈ 253 µM) | 1 (≈ 1.98 µM) | 0.03 (≈ 0.0593 µM) | 0.5 (≈ 0.989 µM) | > 128 | 0.5 (≈ 0.989 µM) | 0.25 (≈ 0.494 µM) | 0.5 (≈ 0.989 µM) | > 128 | 16 (≈ 31.6 µM) | > 128 | 2 (≈ 3.96 µM) | 0.03 (≈ 0.0593 µM) | 16 (≈ 31.6 µM) | 0.25 (≈ 0.494 µM) | 1 (≈ 1.98 µM) | 0.25 (≈ 0.494 µM) | 0.25 (≈ 0.494 µM) | MIC [10]: 4 µg/mL (≈ 7.91 µM); MIC (Klebsiella pneumoniae): 0.25 µg/mL (≈ 0.494 µM); MIC (Bacteroides fragilis [11]): 16 µg/mL (≈ 31.6 µM); MIC [12]: 0.5 µg/mL (≈ 0.989 µM); MIC (Clostridioides difficile): 0.06 µg/mL (≈ 0.119 µM); MIC (Haemophilus influenzae): 0.125 µg/mL (≈ 0.247 µM); MIC [13]: 0.25 µg/mL (≈ 0.494 µM)
2 | Nc1nc(/C(=N/OCCF)C(=O)N[C@@H]2C(=O)N3C(C(=O)O)=C(Sc4ncc([N+](=O)[O-])s4)CC[C@H]23)cs1 | 1 (≈ 1.79 µM) | 0.008 (≈ 0.0143 µM) | > 128 | 1 (≈ 1.79 µM) | ≤ 0.5 | 0.5 (≈ 0.897 µM) | 4 (≈ 7.17 µM) | 1 (≈ 1.79 µM) | 2 (≈ 3.59 µM) | ≤ 0.5 | 8 (≈ 14.3 µM) | 4 (≈ 7.17 µM) | 4 (≈ 7.17 µM) | 1 (≈ 1.79 µM) | ≤ 0.5 | 1 (≈ 1.79 µM) | 1 (≈ 1.79 µM) | 1 (≈ 1.79 µM) | 0.125 (≈ 0.224 µM) | ≤ 0.5 | AUC [14]: 11100 ng·h/mL; Cmax [15]: 54.2 µg/mL; MIC [10]: ≤ 0.5 µg/mL; MIC (Klebsiella pneumoniae): 0.008 µg/mL (≈ 0.0143 µM); MIC (Bacteroides fragilis [11]): 1 µg/mL (≈ 1.79 µM); MIC [12]: ≤ 0.5 µg/mL; MIC (Clostridioides difficile): 4 µg/mL (≈ 7.17 µM); MIC (Haemophilus influenzae): 0.008 µg/mL (≈ 0.0143 µM); MIC [13]: ≤ 0.5 µg/mL
3 | CO[C@@]1(NC(=O)C2SC(=C(C(N)=O)C(=O)O)S2)C(=O)N2C(C(=O)O)=C(CSc3nnnn3C)CS[C@@H]21 (stereo not given in full) [CEFOTETAN] | 128 (≈ 222 µM) | 4 (≈ 6.95 µM) | > 128 | 4 (≈ 6.95 µM) | 8 (≈ 13.9 µM) | 0.125 (≈ 0.217 µM) | 8 (≈ 13.9 µM) | 8 (≈ 13.9 µM) | 128 (≈ 222 µM) | 8 (≈ 13.9 µM) | 8 (≈ 13.9 µM) | 4 (≈ 6.95 µM) | 8 (≈ 13.9 µM) | 128 (≈ 222 µM) | 1 (≈ 1.74 µM) | 4 (≈ 6.95 µM) | 1 (≈ 1.74 µM) | 16 (≈ 27.8 µM) | 8 (≈ 13.9 µM) | 1 (≈ 1.74 µM) | MIC [10]: 1 µg/mL (≈ 1.74 µM); MIC (Klebsiella pneumoniae): 0.125 µg/mL (≈ 0.217 µM); MIC (Bacteroides fragilis [11]): 8 µg/mL (≈ 13.9 µM); MIC [12]: 128 µg/mL (≈ 222 µM); MIC (Clostridioides difficile): 16 µg/mL (≈ 27.8 µM); MIC (Haemophilus influenzae): 1 µg/mL (≈ 1.74 µM); MIC [13]: > 128 µg/mL
4 | CO[C@@]1(NC(=O)Cc2cccs2)C(=O)N2C(C(=O)O)=C(COC(N)=O)CS[C@@H]21 [CEFOXITIN] | 8 (≈ 18.7 µM) | 0.5 (≈ 1.17 µM) | > 128 | 4 (≈ 9.36 µM) | 2 (≈ 4.68 µM) | 2 (≈ 4.68 µM) | 8 (≈ 18.7 µM) | > 128 | 4 (≈ 9.36 µM) | 1 (≈ 2.34 µM) | 4 (≈ 9.36 µM) | 8 (≈ 18.7 µM) | 8 (≈ 18.7 µM) | 8 (≈ 18.7 µM) | 2 (≈ 4.68 µM) | 8 (≈ 18.7 µM) | 2 (≈ 4.68 µM) | 4 (≈ 9.36 µM) | 4 (≈ 9.36 µM) | ≤ 0.5 | MIC [10]: 2 µg/mL (≈ 4.68 µM); MIC (Bacteroides fragilis [16]): 4 µg/mL (≈ 9.36 µM); MIC (Klebsiella pneumoniae): 1 µg/mL (≈ 2.34 µM); MIC [12]: 2 µg/mL (≈ 4.68 µM); MIC (Clostridioides difficile): 32 µg/mL (≈ 74.9 µM); MIC (Haemophilus influenzae): 2 µg/mL (≈ 4.68 µM); MIC [13]: ≤ 0.5 µg/mL

Source: ChEMBL document CHEMBL1126762, “Synthesis and anaerobic activity of novel 1-carba-1-dethiacephalosporins” (J Med Chem, 1993)
